Reference: ChEMBL document CHEMBL3045650, “Design, synthesis, and 3D-QSAR analysis of novel 1,3,4-oxadiazol-2(3H)-ones as protoporphyrinogen oxidase inhibitors” (J Agric Food Chem, 2010)

What was measured:
Amaranthus retroflexus [1] = test: Post-emergence herbicidal activity against Amaranthus retroflexus assessed as growth inhibition at emulsified concentrate of 37.5 g/ai ha after 15 days by greenhouse test; assay type: functional
How it was run: (§1)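 Compounds were made up as 100 g/L emulsifiable concentrates in DMF with Tween-80, then diluted in water. About 20 seeds were sown 1-3 cm deep in pots and grown in a greenhouse at 15-30 °C and 50% relative humidity. Sprays were applied postemergence at the two-leaf stage. Untreated and DMF + Tween-80 solvent controls were included. Injury was scored visually 15 days after treatment, with three replicates per treatment.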

Polygonum humifusum [2] = test: Post-emergence herbicidal activity against Polygonum humifusum assessed as growth inhibition at emulsified concentrate of 150 g/ai ha after 15 days by greenhouse test; assay type: functional
Rumex acetosa [3] = test: Post-emergence herbicidal activity against Rumex acetosa assessed as growth inhibition at emulsified concentrate of 75 g/ai ha after 15 days by greenhouse test; assay type: functional
Abutilon theophrasti [4] = test: Post-emergence herbicidal activity against Abutilon theophrasti (velvetleaf) assessed as growth inhibition at emulsified concentrate of 150 g/ai ha after 15 days by greenhouse test; assay type: functional
Eclipta prostrata [5] = test: Post-emergence herbicidal activity against Eclipta prostrata assessed as growth inhibition at emulsified concentrate of 75 g/ai ha after 15 days by greenhouse test; assay type: functional; how it was run: as §1
Amaranthus retroflexus [6] = test: Post-emergence herbicidal activity against Amaranthus retroflexus assessed as growth inhibition at emulsified concentrate of 150 g/ai ha after 15 days by greenhouse test; assay type: functional
How it was run: (§2)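 About 20 seeds sown 1–3 cm deep, grown at 15–30 °C and 50% RH. Dicot seedlings sprayed postemergence at the two-leaf stage with a 100 g/L emulsifiable concentrate (DMF/Tween-80) diluted in water, 150 g ai/ha. Untreated and solvent controls included. Visual rating at 15 days, three replicates.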

Eclipta prostrata [7] = test: Post-emergence herbicidal activity against Eclipta prostrata assessed as growth inhibition at emulsified concentrate of 37.5 g/ai ha after 15 days by greenhouse test; assay type: functional; how it was run: as §1
Rumex acetosa [8] = test: Post-emergence herbicidal activity against Rumex acetosa assessed as growth inhibition at emulsified concentrate of 37.5 g/ai ha after 15 days by greenhouse test; assay type: functional
Abutilon theophrasti [9] = test: Post-emergence herbicidal activity against Abutilon theophrasti (velvetleaf) assessed as growth inhibition at emulsified concentrate of 75 g/ai ha after 15 days by greenhouse test; assay type: functional
Cyperus iria [10] = test: Post-emergence herbicidal activity against Cyperus iria assessed as growth inhibition at emulsified concentrate of 75 g/ai ha after 15 days by greenhouse test; assay type: functional
Rumex acetosa [11] = test: Post-emergence herbicidal activity against Rumex acetosa assessed as growth inhibition at emulsified concentrate of 150 g/ai ha after 15 days by greenhouse test; assay type: functional
Poa annua = test: Post-emergence herbicidal activity against Poa annua assessed as growth inhibition at emulsified concentrate of 150 g/ai ha after 15 days by greenhouse test; assay type: functional
How it was run: (§3)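 About 20 seeds sown 1–3 cm deep, grown at 15–30 °C and 50% RH. Monocot seedlings sprayed postemergence at the one-leaf stage with a 100 g/L emulsifiable concentrate (DMF/Tween-80) diluted in water, 150 g ai/ha. Untreated and solvent controls included. Visual rating at 15 days, three replicates.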

Echinochloa crus-galli = test: Post-emergence herbicidal activity against Echinochloa crus-galli (barnyard grass) assessed as growth inhibition at emulsified concentrate of 150 g/ai ha after 15 days by greenhouse test; assay type: functional; how it was run: as §3
Brassica juncea [12] = test: Post-emergence herbicidal activity against Brassica juncea assessed as growth inhibition at emulsified concentrate of 150 g/ai ha after 15 days by greenhouse test; assay type: functional; how it was run: as §2
Brassica juncea [13] = test: Post-emergence herbicidal activity against Brassica juncea assessed as growth inhibition at emulsified concentrate of 37.5 g/ai ha after 15 days by greenhouse test; assay type: functional; how it was run: as §1
[14] = molecular target: T1, Protoporphyrinogen oxidase (Homo sapiens, UniProt P50336); test: Inhibition of Homo sapiens (human) recombinant protoporphyrinogen oxidase expressed in Escherichia coli JM109 assessed as oxidation of protoporphyrinogen IX substrate by fluorescence assay
T1 sequence (P50336 whole entry): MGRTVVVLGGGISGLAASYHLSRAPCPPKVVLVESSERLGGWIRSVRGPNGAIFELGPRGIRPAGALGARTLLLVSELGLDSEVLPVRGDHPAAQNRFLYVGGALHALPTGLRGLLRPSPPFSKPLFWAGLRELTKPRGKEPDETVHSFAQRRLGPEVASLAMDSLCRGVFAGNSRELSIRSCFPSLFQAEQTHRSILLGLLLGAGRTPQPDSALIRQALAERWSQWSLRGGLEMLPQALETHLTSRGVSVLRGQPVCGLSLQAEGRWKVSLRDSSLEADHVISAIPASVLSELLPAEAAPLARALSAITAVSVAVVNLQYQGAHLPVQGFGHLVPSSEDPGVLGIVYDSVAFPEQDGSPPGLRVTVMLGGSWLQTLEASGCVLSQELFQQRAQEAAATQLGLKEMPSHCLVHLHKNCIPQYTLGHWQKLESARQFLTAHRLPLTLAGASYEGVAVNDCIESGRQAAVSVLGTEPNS

Polygonum humifusum [15] = test: Post-emergence herbicidal activity against Polygonum humifusum assessed as growth inhibition at emulsified concentrate of 37.5 g/ai ha after 15 days by greenhouse test; assay type: functional
Cyperus iria [16] = test: Post-emergence herbicidal activity against Cyperus iria assessed as growth inhibition at emulsified concentrate of 150 g/ai ha after 15 days by greenhouse test; assay type: functional
Cyperus iria [17] = test: Post-emergence herbicidal activity against Cyperus iria assessed as growth inhibition at emulsified concentrate of 37.5 g/ai ha after 15 days by greenhouse test; assay type: functional
Abutilon theophrasti [18] = test: Post-emergence herbicidal activity against Abutilon theophrasti (velvetleaf) assessed as growth inhibition at emulsified concentrate of 37.5 g/ai ha after 15 days by greenhouse test; assay type: functional
Digitaria sanguinalis = test: Post-emergence herbicidal activity against Digitaria sanguinalis (hairy crabgrass) assessed as growth inhibition at emulsified concentrate of 150 g/ai ha after 15 days by greenhouse test; assay type: functional; how it was run: as §3
Amaranthus retroflexus [19] = test: Post-emergence herbicidal activity against Amaranthus retroflexus assessed as growth inhibition at emulsified concentrate of 75 g/ai ha after 15 days by greenhouse test; assay type: functional; how it was run: as §1
Polygonum humifusum [20] = test: Post-emergence herbicidal activity against Polygonum humifusum assessed as growth inhibition at emulsified concentrate of 75 g/ai ha after 15 days by greenhouse test; assay type: functional
Brassica juncea [21] = test: Post-emergence herbicidal activity against Brassica juncea assessed as growth inhibition at emulsified concentrate of 75 g/ai ha after 15 days by greenhouse test; assay type: functional; how it was run: as §1
Eclipta prostrata [22] = test: Post-emergence herbicidal activity against Eclipta prostrata assessed as growth inhibition at emulsified concentrate of 150 g/ai ha after 15 days by greenhouse test; assay type: functional; how it was run: as §2

Compound | inhibition (INH) (Amaranthus retroflexus [1]) | inhibition (INH) (Polygonum humifusum [2]) | inhibition (INH) (Rumex acetosa [3]) | inhibition (INH) (Abutilon theophrasti [4]) | inhibition (INH) (Eclipta prostrata [5]) | inhibition (INH) (Amaranthus retroflexus [6]) | inhibition (INH) (Eclipta prostrata [7]) | inhibition (INH) (Rumex acetosa [8]) | inhibition (INH) (Abutilon theophrasti [9]) | inhibition (INH) (Cyperus iria [10]) | inhibition (INH) (Rumex acetosa [11]) | inhibition (INH) (Poa annua) | inhibition (INH) (Echinochloa crus-galli) | inhibition (INH) (Brassica juncea [12]) | inhibition (INH) (Brassica juncea [13]) | Ki [14] | inhibition (INH) (Polygonum humifusum [15]) | inhibition (INH) (Cyperus iria [16]) | inhibition (INH) (Cyperus iria [17]) | inhibition (INH) (Abutilon theophrasti [18]) | also measured
CCOC(=O)C(C)Sc1nc2cc(-n3nc(C(C)(C)C)oc3=O)c(F)cc2s1 (stereo not given) | 60% | 70% | 95% | 100% | 85% | 90% | 80% | 95% | 100% | 90% | 100% | 0% | 0% | 75% | 70% | 1420 nM | 60% | 100% | 90% | 80% | inhibition (INH) (Digitaria sanguinalis): 50%; inhibition (INH) (Amaranthus retroflexus [19]): 60%; inhibition (INH) (Polygonum humifusum [20]): 70%; inhibition (INH) (Brassica juncea [21]): 70%; inhibition (INH) (Eclipta prostrata [22]): 95%
CC(C)OC(=O)CSc1nc2cc(-n3nc(C(C)(C)C)oc3=O)c(F)cc2s1 | 0% | 60% | 60% | 0% | 0% | 90% | 0% | 50% | 0% | 50% | 70% | 0% | 0% | 40% | 40% | 1170 nM | 40% | 60% | 50% | 0% | inhibition (INH) (Digitaria sanguinalis): 0%; inhibition (INH) (Amaranthus retroflexus [19]): 85%; inhibition (INH) (Polygonum humifusum [20]): 40%; inhibition (INH) (Brassica juncea [21]): 50%; inhibition (INH) (Eclipta prostrata [22]): 70%
CCCOC(=O)CSc1nc2cc(-n3nc(C(C)(C)C)oc3=O)c(F)cc2s1 | 0% | 80% | 60% | 0% | 40% | 100% | 0% | 50% | 0% | 40% | 70% | 0% | 0% | 50% | 50% | 700 nM | 60% | 60% | 40% | 0% | inhibition (INH) (Digitaria sanguinalis): 0%; inhibition (INH) (Amaranthus retroflexus [19]): 60%; inhibition (INH) (Polygonum humifusum [20]): 70%; inhibition (INH) (Brassica juncea [21]): 50%; inhibition (INH) (Eclipta prostrata [22]): 90%
CCOC(=O)CCCSc1nc2cc(-n3nc(C(C)(C)C)oc3=O)c(F)cc2s1 | 60% | 80% | 60% | 50% | 60% | 90% | 50% | 50% | 0% | 60% | 70% | 0% | 0% | 50% | 50% | 700 nM | 50% | 70% | 60% | 0% | inhibition (INH) (Digitaria sanguinalis): 0%; inhibition (INH) (Amaranthus retroflexus [19]): 80%; inhibition (INH) (Polygonum humifusum [20]): 80%; inhibition (INH) (Brassica juncea [21]): 50%; inhibition (INH) (Eclipta prostrata [22]): 70%
